From ChEMBL document CHEMBL4406821, “Novel dual inhibitors targeting CDK4 and VEGFR2 synergistically suppressed cancer progression and angiogenesis” (Eur J Med Chem, 2019)
Calls of active or inactive are those of the source. No cut-off for these calls is given here.

Columns and labels:
[1] = molecular target: T1, CDK4/Cyclin D3 (Homo sapiens) (UniProt P11802+P30281); assay: Inhibition of recombinant full length human CDK4/Cyclin D3 using Rb-fragmen as substrate at 1 uM incubated for 40 mins by [gamma-33P]-ATP based radiometric assay relative to control; assay type: protein-complex assay
Procedure, shortened: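 Kinase panel profiling at 1 μM performed by Eurofins KinaseProfiler; percent inhibition reported as mean of two independent experiments.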

[2] = molecular target: T2, Vascular endothelial growth factor receptor 2 (Homo sapiens, UniProt P35968); assay: Inhibition of VEGFR2 in HUVEC cells assessed as reduction in VEGFR2 phosphorylation at 20 to 40 nM incubated for 48 hrs by Western blot analysis; assay type: cell-based
Procedure, shortened: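 HUVECs were maintained in 1640 medium with 10% FBS. They were treated with graded concentrations for 48 h, PBS-washed and lysed in RIPA buffer. Immunoblots were probed for total and phospho VEGFR2, STAT3, Akt, Erk1 and Src, each at 1:1000. β-actin served as loading control.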

[3] = test system: MDA-MB-231; assay: Inhibition of colony formation in human MDA-MB-231 cells at 20 to 40 nM incubated for 5 days by crystal violet staining based light microscopy; assay type: functional, cell-based
Procedure, shortened: (§1)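 4 × 10^3 cells per well were cultured with graded concentrations for 5 days. Cells were then fixed with 20% methanol, stained with 0.5% crystal violet and photographed by light microscopy.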

[4] = test system: SiHa; assay: Inhibition of colony formation in human SiHa cells at 40 to 80 nM incubated for 5 days by crystal violet staining based light microscopy; assay type: functional, cell-based; procedure, shortened: as §1
[5] = test system: MDA-MB-231; assay: Induction of apoptosis in human MDA-MB-231 cells assessed as increase in early apoptotic cells at 20 to 40 nM incubated for 48 hrs by annexin V FITC and propidium iodide staining based flow cytometry; assay type: functional, cell-based
Procedure, shortened: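 Cells were treated for 48 h, stained with FITC Annexin V and PI, and analyzed by flow cytometry to count early and late apoptotic cells.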

[6] = test system: T47D; assay: Induction of apoptosis in human T47D cells assessed as decrease in Ki67 expression at 20 to 40 nM incubated for 48 hrs by Western blot analysis; assay type: functional, cell-based
Procedure, shortened: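 Cancer cells were exposed to graded concentrations for 48 h, washed three times in PBS and lysed in RIPA buffer. Immunoblots were probed with anti-Rb, anti-phospho-Rb, anti-Ki67 and anti-Bcl-2, each at 1:1000. β-actin served as loading control.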

[7] = molecular target: Tyrosine-protein kinase CSK (Homo sapiens) (UniProt P41240); assay: Inhibition of recombinant full length human CSK at 1 uM using poly(Glu, Tyr) 4:1 as substrate incubated for 40 mins in presence of [gamma-33P]-ATP by scintillation counting method relative to control
Procedure, shortened: (§2)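 Tested at a single 1 uM in an outsourced commercial kinase-profiling panel, read as percent inhibition. Each value is the mean of two independent experiments.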

[8] = molecular target: Ephrin type-A receptor 2 (Homo sapiens) (UniProt P29317); assay: Inhibition of recombinant human EPhA2 (596 to 900 residues) at 1 uM using poly(Glu, Tyr) 4:1as substrate incubated for 40 mins in presence of [gamma-33P]-ATP by scintillation counting method relative to control
[9] = molecular target: Rhodopsin kinase GRK1 (Homo sapiens) (UniProt Q15835); assay: Inhibition of recombinant human full length GRK1 at 1 uM using KKKKERLLDDRHDSGLDSMKDEE as substrate incubated for 40 mins in presence of [gamma-33P]-ATP by scintillation counting method relative to control
[10] = molecular target: Serine/threonine-protein kinase STK11 (Homo sapiens) (UniProt Q15831); assay: Inhibition of recombinant human full length LKB1 at 1 uM using LSNLYHQGKFLQTFCGSPLYRRR as substrate incubated for 40 mins in presence of [gamma-33P]-ATP by scintillation counting method relative to control
[11] = molecular target: Dual specificity mitogen-activated protein kinase kinase 6 (Homo sapiens) (UniProt P52564); assay: Inhibition of recombinant human MKK6 (4 to end residues) at 1 uM using unactive SAPK2a as substrate incubated for 40 mins in presence of [gamma-33P]-ATP by scintillation counting method relative to control
[12] = molecular target: Myosin light chain kinase, smooth muscle (Homo sapiens) (UniProt Q15746); assay: Inhibition of recombinant human MLCK (1425 to 1771 residues) at 1 uM using KKLNRTLSFAEPG as substrate incubated for 40 mins in presence of [gamma-33P]-ATP by scintillation counting method relative to control
[13] = molecular target: Serine/threonine-protein kinase Nek1 (Homo sapiens) (UniProt Q96PY6); assay: Inhibition of recombinant human NEK1 (1 to 505 residues) at 1 uM using RLGRDKYKTLRQIRQ as substrate incubated for 40 mins in presence of [gamma-33P]-ATP by scintillation counting method relative to control
[14] = molecular target: Serine/threonine-protein kinase Nek2 (Homo sapiens) (UniProt P51955); assay: Inhibition of recombinant human full length NEK2 at 1 uM using myelin basic protein as substrate incubated for 40 mins in presence of [gamma-33P]-ATP by scintillation counting method relative to control
[15] = molecular target: Serine/threonine-protein kinase PLK3 (Homo sapiens) (UniProt Q9H4B4); assay: Inhibition of recombinant human PLK3 (19 to 301 residues) at 1 uM using casein as substrate incubated for 40 mins in presence of [gamma-33P]-ATP by scintillation counting method relative to control
[16] = molecular target: Serine/threonine-protein kinase 32C (Homo sapiens) (UniProt Q86UX6); assay: Inhibition of recombinant human full length STK32C at 1 uM using casein as substrate incubated for 40 mins in presence of [gamma-33P]-ATP by scintillation counting method relative to control
[17] = molecular target: Testis-specific serine/threonine-protein kinase 4 (Homo sapiens) (UniProt Q6SA08); assay: Inhibition of recombinant human full length TSSK4 at 1 uM using KKLNRTLSFAEPG as substrate incubated for 40 mins in presence of [gamma-33P]-ATP by scintillation counting method relative to control
Procedure, shortened: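 Single-point inhibition at 1 uM measured in a commercial kinase profiling panel (KinaseProfiler); each value is the mean of two independent experiments.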

[18] = molecular target: Tau-tubulin kinase 2 (Homo sapiens) (UniProt Q6IQ55); assay: Inhibition of recombinant human TTBK2 (1 to331 residues) at 1 uM using casein as substrate incubated for 40 mins in presence of [gamma-33P]-ATP by scintillation counting method relative to control; procedure, shortened: as §2
[19] = molecular target: Mitogen-activated protein kinase kinase kinase 20 (Homo sapiens) (UniProt Q9NYL2); assay: Inhibition of recombinant human full length ZAK at 1 uM using MBP as substrate incubated for 40 mins in presence of [gamma-33P]-ATP by scintillation counting method relative to control
[20] = molecular target: T1, CDK4/Cyclin D3 (Homo sapiens); assay: Inhibition of recombinant human full length CDK4/cyclinD3 at 1 uM using Rb fragment as substrate incubated for 40 mins in presence of [gamma-33P]-ATP by scintillation counting method relative to control; assay type: protein-complex assay
[21] = molecular target: T2, Vascular endothelial growth factor receptor 2; details: HUVEC, 40 nM

T2 sequence (P35968 whole entry): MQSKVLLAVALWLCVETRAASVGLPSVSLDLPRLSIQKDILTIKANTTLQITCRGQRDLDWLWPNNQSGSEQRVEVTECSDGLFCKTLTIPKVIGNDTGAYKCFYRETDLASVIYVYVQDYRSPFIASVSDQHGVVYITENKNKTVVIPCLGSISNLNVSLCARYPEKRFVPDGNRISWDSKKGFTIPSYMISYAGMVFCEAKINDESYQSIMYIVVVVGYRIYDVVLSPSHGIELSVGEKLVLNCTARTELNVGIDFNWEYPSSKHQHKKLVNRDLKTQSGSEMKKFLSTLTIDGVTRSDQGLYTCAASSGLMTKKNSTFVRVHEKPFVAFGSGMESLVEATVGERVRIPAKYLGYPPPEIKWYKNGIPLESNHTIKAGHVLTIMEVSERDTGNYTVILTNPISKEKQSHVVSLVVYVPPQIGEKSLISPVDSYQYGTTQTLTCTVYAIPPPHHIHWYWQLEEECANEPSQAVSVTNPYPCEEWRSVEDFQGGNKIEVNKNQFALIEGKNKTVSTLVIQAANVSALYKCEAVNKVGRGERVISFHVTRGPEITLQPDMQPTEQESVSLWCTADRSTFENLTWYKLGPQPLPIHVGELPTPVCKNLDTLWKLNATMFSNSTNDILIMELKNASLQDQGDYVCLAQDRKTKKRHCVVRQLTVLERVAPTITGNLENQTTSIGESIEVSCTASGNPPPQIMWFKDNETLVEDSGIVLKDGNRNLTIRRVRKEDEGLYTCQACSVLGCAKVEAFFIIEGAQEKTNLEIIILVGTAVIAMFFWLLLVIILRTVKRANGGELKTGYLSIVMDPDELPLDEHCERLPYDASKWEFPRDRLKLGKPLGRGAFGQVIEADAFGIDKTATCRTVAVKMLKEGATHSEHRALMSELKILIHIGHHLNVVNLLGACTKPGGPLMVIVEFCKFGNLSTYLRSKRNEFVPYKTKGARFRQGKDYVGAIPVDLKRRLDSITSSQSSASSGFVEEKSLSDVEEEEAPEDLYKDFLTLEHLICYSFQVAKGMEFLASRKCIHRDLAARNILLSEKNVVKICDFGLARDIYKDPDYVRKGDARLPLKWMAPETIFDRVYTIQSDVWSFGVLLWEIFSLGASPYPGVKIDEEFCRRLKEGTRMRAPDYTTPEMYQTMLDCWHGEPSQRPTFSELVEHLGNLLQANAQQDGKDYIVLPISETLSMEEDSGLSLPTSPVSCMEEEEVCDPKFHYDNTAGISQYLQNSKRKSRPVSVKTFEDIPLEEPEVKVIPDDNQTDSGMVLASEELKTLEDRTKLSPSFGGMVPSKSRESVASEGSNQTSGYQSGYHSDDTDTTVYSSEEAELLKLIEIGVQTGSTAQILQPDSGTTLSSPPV
Chain of Dual specificity mitogen-activated protein kinase kinase 6 (Homo sapiens) (P52564 whole entry, the tested form may be a part): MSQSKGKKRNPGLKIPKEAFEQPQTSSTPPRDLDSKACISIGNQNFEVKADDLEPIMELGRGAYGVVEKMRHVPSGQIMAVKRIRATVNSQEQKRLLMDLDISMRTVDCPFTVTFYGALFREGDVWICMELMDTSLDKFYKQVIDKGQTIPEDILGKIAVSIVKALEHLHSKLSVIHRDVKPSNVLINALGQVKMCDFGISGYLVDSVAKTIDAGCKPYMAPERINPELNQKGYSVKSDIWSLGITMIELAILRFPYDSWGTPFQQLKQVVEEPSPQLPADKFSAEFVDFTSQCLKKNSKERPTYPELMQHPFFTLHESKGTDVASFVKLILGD
Chain of Testis-specific serine/threonine-protein kinase 4 (Homo sapiens) (Q6SA08 whole entry): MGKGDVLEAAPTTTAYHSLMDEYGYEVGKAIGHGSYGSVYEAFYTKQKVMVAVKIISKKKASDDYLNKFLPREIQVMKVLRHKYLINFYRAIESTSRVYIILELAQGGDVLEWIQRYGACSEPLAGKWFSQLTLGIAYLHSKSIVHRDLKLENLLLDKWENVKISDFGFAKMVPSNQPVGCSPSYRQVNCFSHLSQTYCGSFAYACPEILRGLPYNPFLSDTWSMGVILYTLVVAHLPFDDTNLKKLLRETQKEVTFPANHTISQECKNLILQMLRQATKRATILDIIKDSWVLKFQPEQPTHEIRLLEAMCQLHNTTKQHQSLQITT
Chain of Rhodopsin kinase GRK1 (Homo sapiens) (Q15835 whole entry): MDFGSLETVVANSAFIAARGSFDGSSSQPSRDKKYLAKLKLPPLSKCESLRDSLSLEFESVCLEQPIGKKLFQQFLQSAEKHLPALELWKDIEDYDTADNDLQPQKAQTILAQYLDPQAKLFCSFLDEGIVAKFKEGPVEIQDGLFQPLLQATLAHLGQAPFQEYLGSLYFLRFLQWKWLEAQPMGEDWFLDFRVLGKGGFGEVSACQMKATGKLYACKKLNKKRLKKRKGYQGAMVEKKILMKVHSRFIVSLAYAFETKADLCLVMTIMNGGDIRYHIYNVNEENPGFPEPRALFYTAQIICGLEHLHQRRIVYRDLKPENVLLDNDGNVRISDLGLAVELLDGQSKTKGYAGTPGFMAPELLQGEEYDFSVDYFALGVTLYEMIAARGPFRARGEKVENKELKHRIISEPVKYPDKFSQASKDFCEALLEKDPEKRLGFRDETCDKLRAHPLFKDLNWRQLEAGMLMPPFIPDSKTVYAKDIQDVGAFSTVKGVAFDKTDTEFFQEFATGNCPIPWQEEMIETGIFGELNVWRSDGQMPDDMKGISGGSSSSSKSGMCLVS
Chain of Serine/threonine-protein kinase Nek2 (Homo sapiens) (P51955 whole entry, the tested form may be a part): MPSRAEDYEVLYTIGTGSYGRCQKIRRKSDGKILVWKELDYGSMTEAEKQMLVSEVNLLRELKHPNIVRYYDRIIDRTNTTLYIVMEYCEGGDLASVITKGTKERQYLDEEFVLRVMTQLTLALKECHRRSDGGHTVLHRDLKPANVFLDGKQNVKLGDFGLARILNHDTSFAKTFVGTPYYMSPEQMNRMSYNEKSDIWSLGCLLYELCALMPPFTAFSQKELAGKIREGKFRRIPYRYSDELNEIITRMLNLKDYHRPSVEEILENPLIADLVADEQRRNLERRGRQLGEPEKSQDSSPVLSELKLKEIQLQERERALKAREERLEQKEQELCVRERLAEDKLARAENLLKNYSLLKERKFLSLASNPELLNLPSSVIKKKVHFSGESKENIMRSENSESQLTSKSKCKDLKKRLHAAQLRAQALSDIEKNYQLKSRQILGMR
Chain of Ephrin type-A receptor 2 (Homo sapiens) (P29317 whole entry, the tested form may be a part): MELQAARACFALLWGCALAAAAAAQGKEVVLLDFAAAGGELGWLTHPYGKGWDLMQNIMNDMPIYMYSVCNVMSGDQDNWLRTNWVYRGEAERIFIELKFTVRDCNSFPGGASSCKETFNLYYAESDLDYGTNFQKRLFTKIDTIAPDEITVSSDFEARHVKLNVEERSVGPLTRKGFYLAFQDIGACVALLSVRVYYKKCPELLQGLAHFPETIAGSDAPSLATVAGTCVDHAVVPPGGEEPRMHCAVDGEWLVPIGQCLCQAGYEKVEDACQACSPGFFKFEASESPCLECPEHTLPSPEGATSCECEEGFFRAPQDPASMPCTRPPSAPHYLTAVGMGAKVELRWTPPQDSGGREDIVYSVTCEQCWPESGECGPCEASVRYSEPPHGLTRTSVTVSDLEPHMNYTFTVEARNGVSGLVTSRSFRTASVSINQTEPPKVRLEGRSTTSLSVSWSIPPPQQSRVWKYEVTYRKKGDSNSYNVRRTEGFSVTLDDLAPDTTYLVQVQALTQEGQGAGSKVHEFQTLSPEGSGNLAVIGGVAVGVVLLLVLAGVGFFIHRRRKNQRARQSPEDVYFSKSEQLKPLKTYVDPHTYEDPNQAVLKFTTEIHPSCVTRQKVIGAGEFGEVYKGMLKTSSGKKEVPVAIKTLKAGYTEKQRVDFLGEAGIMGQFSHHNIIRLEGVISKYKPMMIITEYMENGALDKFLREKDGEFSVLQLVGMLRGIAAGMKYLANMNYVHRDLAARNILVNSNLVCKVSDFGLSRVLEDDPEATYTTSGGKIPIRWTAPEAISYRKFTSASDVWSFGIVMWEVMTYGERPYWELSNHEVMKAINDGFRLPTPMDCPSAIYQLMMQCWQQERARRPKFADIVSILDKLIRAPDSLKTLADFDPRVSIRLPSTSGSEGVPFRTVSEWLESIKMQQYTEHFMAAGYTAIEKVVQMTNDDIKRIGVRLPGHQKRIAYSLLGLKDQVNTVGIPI
Chain of Tyrosine-protein kinase CSK (Homo sapiens) (P41240 2-450 limits assumed): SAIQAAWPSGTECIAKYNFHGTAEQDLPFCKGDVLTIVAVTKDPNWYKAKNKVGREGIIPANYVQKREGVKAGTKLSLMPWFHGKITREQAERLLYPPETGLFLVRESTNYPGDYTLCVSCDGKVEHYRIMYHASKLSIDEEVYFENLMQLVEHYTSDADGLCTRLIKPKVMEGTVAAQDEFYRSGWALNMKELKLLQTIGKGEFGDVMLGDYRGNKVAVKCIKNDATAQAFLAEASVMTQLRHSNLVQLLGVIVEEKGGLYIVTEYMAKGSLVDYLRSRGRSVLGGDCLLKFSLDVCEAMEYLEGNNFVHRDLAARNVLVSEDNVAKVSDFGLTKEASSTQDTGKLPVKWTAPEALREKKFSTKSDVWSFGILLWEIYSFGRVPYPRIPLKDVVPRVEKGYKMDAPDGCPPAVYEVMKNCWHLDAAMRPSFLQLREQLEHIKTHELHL
Chain of Serine/threonine-protein kinase 32C (Homo sapiens) (Q86UX6 whole entry): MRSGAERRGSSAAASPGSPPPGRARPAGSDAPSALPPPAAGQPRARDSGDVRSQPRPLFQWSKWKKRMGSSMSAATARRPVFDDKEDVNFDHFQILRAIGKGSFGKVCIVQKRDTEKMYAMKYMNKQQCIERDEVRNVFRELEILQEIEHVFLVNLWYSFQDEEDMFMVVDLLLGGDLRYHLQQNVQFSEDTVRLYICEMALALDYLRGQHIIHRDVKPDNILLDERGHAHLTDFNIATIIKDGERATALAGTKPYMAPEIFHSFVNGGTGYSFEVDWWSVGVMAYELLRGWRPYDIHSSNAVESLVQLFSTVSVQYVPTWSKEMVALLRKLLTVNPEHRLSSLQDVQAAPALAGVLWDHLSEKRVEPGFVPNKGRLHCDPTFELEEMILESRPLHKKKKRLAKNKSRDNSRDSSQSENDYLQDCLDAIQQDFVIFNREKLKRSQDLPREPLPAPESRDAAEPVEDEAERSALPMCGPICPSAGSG

Cc1ccc(NC(=O)C2(C(=O)Nc3ccc(Nc4ncc(F)c(-c5cc(F)c6nc(C)n(C(C)C)c6c5)n4)cc3)CC2)cc1
inhibition [1]: 97%
inhibition [2]: Active
inhibition [3]: Active
inhibition [4]: Active
Activity [5]: Active
Activity [6]: Active
inhibition [7]: 0%
inhibition [8]: 61%
inhibition [9]: 8%
inhibition [10]: 12%
inhibition [11]: 16%
inhibition [12]: 21%
inhibition [13]: 72%
inhibition [14]: 57%
inhibition [15]: 36%
inhibition [16]: 5%
inhibition [17]: 0%
inhibition [18]: 0%
inhibition [19]: 14%
inhibition [20]: 97%

COc1cc2nccc(Oc3ccc(NC(=O)C4(C(=O)Nc5ccc(F)cc5)CC4)cc3)c2cc1OC [CABOZANTINIB]
inhibition [21]: Active
